Screens (PubChem BioAssay)
Most compounds without a hit are left out; they make up all but 1.4% or so of the library.
Fh CTSL1 inh: Fasciola hepatica cathepsin L1 inhibitors, primary screen, counter-screen for PFM18AAP inhibitor project, biochemical, QFRET, fluorogenic peptide substrate; AID 1906, 2009; inhibition, % at 5.96 µM; 300,000 compounds, 0.49% hits; recombinant F. hepatica cathepsin L1, Z-Leu-Arg-MCA fluorescence;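 active = inhibition above the mean of all tested compounds plus 3 SD, set per screening campaign, cut at about 17% in these data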;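 also: 0% = plate median of test compound wells and 100% = 1 µM Z-Phe-Ala-diazomethylketone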
ATG4B inh: ATG4B protease inhibitors, primary screen, biochemical, fluorescence, uHTS. ATG4B cleavage of LC3-PLA2, NBD-HPC fluorescence, 1 h. inhibition, % at 8.33 µM. 340,000 compounds, 0.51% hits. AID 504462, 2011; in the data active = inhibition above about 40%
Diaphorase act: compounds boosting diaphorase resazurin reduction – biochemical, uHTS, resorufin fluorescence, counter-screen for diaphorase-coupled primary assays, primary screen. AID 1229, 2008. 190,000 compounds, 0.005% hits. activation factor at 20 µM. Diaphorase/resazurin coupled assay, 16 min; stronger effect = higher value; 1 = vehicle wells, 0 = NADH-free wells;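 active = diaphorase activity raised at least twofold by the compound at 20 µM; inactive = activation factor below 2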
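Material: Purified diaphorase enzyme from Clostridium kluyveri | Buffer or medium: 50 mM HEPES pH 7.4 with 4.542 mM MgCl2, 0.005% Tween 20 | Times: 16 min enzyme reaction, ambient temperature | Signal: Red resorufin fluorescence at 544/590 nm excitation/emission | Measure: Increased resorufin signal from activators or reducing compounds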
HKDC1 inhibitor: HKDC1 hexokinase inhibitors, primary screen, biochemical, fluorescence, uHTS | 340,000 compounds, 0.16% hits | inhibition, % at 20 µM | Q2TB90 | recombinant HKDC1, G6PDH/diaphorase resazurin coupled fluorescence;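 active = inhibition above about 35% when tested at 20 µM, limit read from the data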;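 also: plate controls were DMSO wells with enzyme for no effect and DMSO wells lacking enzyme for full effect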
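Assay system: recombinant HKDC1 hexokinase; detection: coupled resazurin fluorescence, excitation 525 nm, emission 613 nm; benchmarks: DMSO-plus-enzyme-mix negative control, buffer-substituted positive control; compound dosing: single 20 µM dose; schedule: 90 min at room temperature in dark; also added: glucose plus 1 mM ATP as hexokinase substrates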
Diaph inh CS: diaphorase inhibitors and chemical oxidizers, primary screen, counter-screen for diaphorase-coupled primary assays, biochemical, uHTS, resorufin fluorescence; inhibition, % at 20 µM; 190,000 compounds, 0.69% hits; diaphorase resazurin-to-resorufin fluorescence, NADH, 16 min; bacterial (C. kluyveri) enzyme, not human; AID 1217, 2008;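 active = primary screen inhibition at 20 µM above a set limit, cut at about 50% in these data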;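 also: plate controls were DMSO with full reaction for no effect and wells lacking NADH for full effect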
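System: Diaphorase enzyme from Clostridium kluyveri | Amount: Enzyme working solution with 0.14 U/mL diaphorase | Benchmarks: No-NADH positive control and DMSO neutral control | Signal: Fluorescence of resorufin formed from resazurin, Ex 544/Em 590 nm | Schedule: 16-min room-temperature incubation before reading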
An asterisk follows results filed as active; . = no result given.

SMILES	Fh CTSL1 inh	ATG4B inh	Diaphorase act	HKDC1 inhibitor	Diaph inh CS
COc1cc(CNc2ccc3c(c2)CCC3)cc(OC)c1O	0	-9	0.4	5	56*
CCOC(=O)c1[nH]c(C)c(C(=O)/C=C/c2ccc(C(=O)O)cc2)c1C	-2	-7	.	3	.
CC1(CC(=O)N/N=C/c2cc([N+](=O)[O-])c(O)cc2O)OCCO1	5	-1	0.4	-10	60*
COc1ccc(CCN(C)Cc2c(O)ccc3ccccc23)cc1OC	-1	1	.	15	.
NC(=S)N=Nc1c(O)[nH]c2ccc(F)cc12	4	7	0.9	9	14
CCOC(=O)c1c(C)oc(NC(=O)CCl)c1C(=O)OCC	84*	-8	0.9	-7	10
O=C(c1ccc(OC2CCN(Cc3ccc(F)cc3)CC2)cc1)N1CCCC1	1	6	.	-7	.
O=[N+]([O-])c1cc2c(cc1C=Nc1ccccc1)OCO2	-1	3	0.5	17	53*
O=C(O)c1cccc(NC(=S)N/N=C/c2cccc(O)c2)c1	0	-10	1.1	-7	-5
CCCOC(=O)C1=C(C)NC2=C(C(=O)C(C(=O)OC)C(C)C2)C1c1ccc(N(CC)CC)cc1 (stereo not given)	20*	15	0.6	4	40
Cc1ccc(N)c2c1OCCC2=O	1	3	0.4	-2	57*
Cc1ccc(O)c(C=Nc2ccc3[nH]ncc3c2)c1	-2	0	0.4	2	61*
Cc1ccc2c(c1)C(c1ccc(N3CCOCC3)cc1)=NNC(c1cccs1)=N2	-2	13	1	7	3
Cc1nn(-c2ccccc2Cl)c(Cl)c1/C=N/Nc1cccc(C(=O)O)c1	-4	14	1	5	4
Cc1ccc2cc(C)c3nnc(SCC(=O)N4CCN(C(=O)c5ccco5)CC4)n3c2c1	3	-17	0.5	10	51*
O=C(CN1CCCc2ccccc21)N/N=C/c1ccccc1	-1	0	0.8	-4	16
O=C1C(Cl)=C(N2CCCCCC2)C(=O)N1c1ccccc1	19*	-11	1	2	-3
COc1ccc(/C=C(/NC(=O)c2ccccc2)C(=O)N2CCOCC2)cc1OC	19*	11	.	0	.
Cc1ccc(C(C(=O)NCC2CCCO2)N(C(=O)c2snc(C(N)=O)c2N)c2ccc(F)cc2)o1 (stereo not given)	3	-4	.	-5	.
CC(=O)n1cc([C@@H]2C=C(C(=O)N3CCN(Cc4ccccc4)CC3)O[C@H](OCc3ccc(CO)cc3)C2)c2ccccc21	2	-9	0.4	0	59*
CCOC(=O)c1nn(-c2ccc(C)cc2)c(=O)c2c(N)scc12	17*	-7	0.7	7	28
O=C(Nc1nnc(S(=O)(=O)N2CCN(c3ccc(F)cc3)CC2)s1)c1ccco1	3	3	.	10	.
CNC(=O)[C@H](C)[C@@H]1C[C@@]1(C)[C@@H](NC(=O)OCc1ccccc1)c1ccccc1	18*	11	0.9	-1	12
CCN=c1scc(C)n1/N=C/c1cc(Br)c(O)c(Br)c1	6	22	0.8	1	25
CCCCc1cc(=O)oc2cc(OCC(=O)N3CCC(C(=O)O)(c4ccccc4)CC3)ccc12	20*	-34	.	4	.
SMILES	Fh CTSL1 inh	ATG4B inh	Diaphorase act	HKDC1 inhibitor	Diaph inh CS
CC1CCCC1/C(=N/O)c1ccccc1 (stereo not given)	-2	0	.	2	.
CCN1CCN(CC(=O)n2c3c(c4ccccc42)CC(C)CC3)CC1 (stereo not given)	2	9	0.9	-7	11
Cc1cccc(N=Cc2cc3c(cc2[N+](=O)[O-])OCO3)c1	-1	-8	0.4	20	61*
O=C(CSc1nnc(CCCN2C(=O)c3cccc4cccc(c34)C2=O)n1-c1ccccc1)NCCCO	0	-11	0.6	29	44
Cc1nc2cc(NC(=O)N3CCN(c4ccccn4)CC3)ccc2o1	0	12	0.9	-3	8
COC(=O)CN(C#N)c1nc(NC(C)C)nc(OC)n1	80*	2	1	-6	3
COc1ccc(OC)c(NC(=O)COC(=O)c2ccc(OC)c(S(=O)(=O)N3CCOCC3)c2)c1	.	-9	.	-3	.
COc1cccc(C(=O)NCCSc2ccc(F)cc2)c1	-2	5	0.4	-5	56*
Cc1ccc(Cl)cc1N1CCN(C(=O)CCS(=O)(=O)c2ccc3c(c2)NC(=O)CO3)CC1	1	-17	.	-1	.
CC(=O)C1=C(O)C(=O)N(c2cccc(Br)c2)C1c1ccccc1Cl (stereo not given)	-2	8	.	-1	.
COc1ccccc1-n1c(=O)[nH]c2c(C(N)=O)nc(CC(C)C)nc21	21*	9	0.8	-4	20
COc1ccc2cc(C(c3nnnn3C3CCCC3)N3CCc4ccccc4C3)c(=O)[nH]c2c1 (stereo not given)	-3	-1	0.4	2	56*
CC(C)NC(=O)N(C)C[C@H]1Oc2ccc(NS(=O)(=O)c3ccc(F)cc3)cc2C(=O)N([C@H](C)CO)C[C@@H]1C	.	0	.	-4	.
Cc1nc(S(=O)(=O)c2ccc(Cl)cc2)c(NCc2ccccc2)o1	28*	-6	0.9	6	6
COc1ccc(CN(C)C(=O)COC(=O)c2cc([N+](=O)[O-])ccc2N2CCCC2)c(OC)c1OC	.	-7	.	-1	.
CCOC(=O)SC1=N/C(=C\c2ccc(N(C)C)cc2)C(=O)S1	-3	-8	0.5	2	50*
Cc1c(C=O)c(Cl)n(C)c(=O)c1C#N	67*	-5	0.6	12	44
COc1ccc(C(=O)Nc2nnc(SCC(=O)NC3CC3)s2)cc1	-1	-1	.	-1	.
CC1=NN(c2ccc(C)cc2)C(=O)/C1=C/c1ccc(-c2cc([N+](=O)[O-])ccc2O)o1	.	10	.	18	.
CCOC(=O)CN(C#N)c1nc(C)cc(C)n1	19*	-3	0.9	0	8
Nc1cc(=O)[nH]c(SCC(=O)N2N=C(c3ccc(Cl)cc3)CC2c2ccco2)n1 (stereo not given)	-2	3	0.9	19	11
COc1ccc(CCNC(=O)COC(=O)Cc2c[nH]c3ccccc23)cc1OC	.	-19	.	-5	.
CCC1(C)Cc2sc3c(=O)[nH]c(=S)[nH]c3c2CO1 (stereo not given)	1	-2	0.2	1	84*
Cc1c(Cl)cnc(NC(=O)COC(=O)c2ccc([N+](=O)[O-])s2)c1Cl	59*	9	0.6	24	40
COc1ccc(CN2C(=O)/C(=C/c3ccc(-c4ccc(Cl)c(C(=O)O)c4)o3)SC2=S)cc1	.	.	0.6	.	36
CC(C)(C)CN1CCC(n2nccc2NC(=O)c2ccccc2Cl)CC1	-3	0	.	-4	.
